Key:
Assay type in all cases: in vivo
[1] = Organ dye content 24 hours after IV injection; settings: mice
Outline: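 ND4 Swiss Webster mice (25–30 g, n=3 per group) were anaesthetised with IP pentobarbital (40 mg/kg). They received 0.24 mg/kg dye (conjugate dosed by dye content) via the tail vein. At 24 h, organs were dissected, minced, homogenised and extracted in DMSO for 4 h, then centrifuged at 9,000 rpm for 15 min. Supernatant fluorescence was read against a DMSO calibration curve (785 nm excitation) and normalised to organ mass.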

[2] = Two-compartment pharmacokinetic analysis of plasma data; settings: ND4 Swiss Webster, mouse, iv, 0.24 mg/kg, distribution half-life, mice, IV 0.24 mg/kg dye, two-compartment model
[3] = Plasma dye concentration after IV injection; settings: mice, 24 hours after IV injection

CC1(C)C(/C=C/C=C/C=C/C=C2\N(CCCCS(=O)(=O)O)c3ccc4ccccc4c3C2(C)C)=[N+](CCCCS(=O)(=O)[O-])c2ccc3ccccc3c21 [ICG, indocyanine green]
organ dye content, kidneys [1]: at background level
organ dye content, lungs [1]: at background level
half-life [2]: ~3.06 min
overall recovered percentage of injected dose (plasma plus organs) [3]: 2.6%
recovered percentage of injected dose in plasma [3]: 0.8%
